Results taken from ChEMBL document CHEMBL1144424, “Synthesis and biological evaluation of 14-alkoxymorphinans. 22.(1) Influence of the 14-alkoxy group and the substitution in position 5 in 14-alkoxymorphinan-6-ones on in vitro and in vivo activities” (J Med Chem, 2005).

Columns and labels:
[1] = target: Delta-type opioid receptor (Mus musculus, UniProt P32300); test: In vitro agonistic activity against opioid receptor delta of mouse vas deferens; format: functional, tissue-based
Procedure, shortened: (§1)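 Field stimulation with supramaximal-voltage bipolar rectangular pulses of male guinea-pig ileum myenteric plexus longitudinal muscle and of mouse vas deferens. Inhibition of the electrically evoked twitch; IC50 values as mean ± SEM.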

[2] = Ratio of binding affinities for opioid receptors kappa and mu
Procedure, shortened: (§2)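 Ratios of Ki values from competition binding. Rat brain membranes were used with 0.5 nM [3H]DAMGO (mu) or [3H][Ile5,6]deltorphin II (delta), 45 min at 35 °C. Guinea pig brain membranes were used with 1 nM [3H]U69,593 (kappa), 30 min at 30 °C. Nonspecific binding was defined with 10 µM naloxone.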

[3] = Relative agonistic activity against opioid receptor delta in mouse vas deferens and opioid receptor mu in guinea pig ileum; format: functional
[4] = tested on: Mus musculus; test: Antinociceptive potencie was assessed after subcutaneous administration of compound by hotplate test (HP) in mice; format: functional
Procedure, shortened: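 Male CD-1 mice (20-25 g), compound in sterile Ringer's solution given sc, 10 animals per dose. Paw licking or jumping on 55 °C hot-plate; pre-drug control latency (non-responders within 3 s excluded), 12 s cutoff.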

[5] = target: Mu-type opioid receptor (Cavia porcellus, UniProt P97266); test: In vitro agonistic activity against opioid receptor mu of guinea pig ileum; format: functional, tissue-based; procedure, shortened: as §1
Sequence of Mu-type opioid receptor (Cavia porcellus, UniProt P97266) (P97266 whole entry): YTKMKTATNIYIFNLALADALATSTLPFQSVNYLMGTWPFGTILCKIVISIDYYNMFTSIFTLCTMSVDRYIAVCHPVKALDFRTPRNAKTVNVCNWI

[6] = target: Mu-type opioid receptor (Rattus norvegicus, UniProt P33535); test: Inhibition of [3H]DAMGO binding to opioid receptor mu from rat brain membranes; format: cell membranes, Membrane
Sequence of Mu-type opioid receptor (Rattus norvegicus, UniProt P33535) (P33535 whole entry): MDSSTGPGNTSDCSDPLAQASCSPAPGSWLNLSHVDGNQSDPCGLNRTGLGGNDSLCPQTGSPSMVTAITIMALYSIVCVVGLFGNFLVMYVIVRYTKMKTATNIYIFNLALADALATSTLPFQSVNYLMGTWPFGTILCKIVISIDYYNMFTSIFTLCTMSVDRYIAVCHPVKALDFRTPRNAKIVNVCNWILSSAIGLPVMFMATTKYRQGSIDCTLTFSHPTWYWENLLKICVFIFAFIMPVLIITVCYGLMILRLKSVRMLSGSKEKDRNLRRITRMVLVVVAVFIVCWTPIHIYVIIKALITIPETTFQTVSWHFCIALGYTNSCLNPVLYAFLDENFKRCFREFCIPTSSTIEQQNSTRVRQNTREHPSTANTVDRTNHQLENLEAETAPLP
Procedure, shortened: (§3)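 Sprague-Dawley rat brain membranes (0.3-0.5 mg protein) in 50 mM Tris-HCl incubated with 0.5 nM [3H]DAMGO or [3H][Ile5,6]deltorphin II, 45 min at 35 °C. GF/C filtration, ice-cold Tris-HCl washes; nonspecific binding with 10 µM naloxone. Duplicates, 3-4 independent experiments; Ki as mean ± SEM.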

[7] = target: Opioid receptors; mu & delta (Rattus norvegicus) (UniProt P33533+P33535); test: Ratio of binding affinities for opioid receptors delta and mu; format: protein assay; procedure, shortened: as §2
Sequence of Opioid receptors; mu & delta (Rattus norvegicus) (P33533 whole entry, looked up): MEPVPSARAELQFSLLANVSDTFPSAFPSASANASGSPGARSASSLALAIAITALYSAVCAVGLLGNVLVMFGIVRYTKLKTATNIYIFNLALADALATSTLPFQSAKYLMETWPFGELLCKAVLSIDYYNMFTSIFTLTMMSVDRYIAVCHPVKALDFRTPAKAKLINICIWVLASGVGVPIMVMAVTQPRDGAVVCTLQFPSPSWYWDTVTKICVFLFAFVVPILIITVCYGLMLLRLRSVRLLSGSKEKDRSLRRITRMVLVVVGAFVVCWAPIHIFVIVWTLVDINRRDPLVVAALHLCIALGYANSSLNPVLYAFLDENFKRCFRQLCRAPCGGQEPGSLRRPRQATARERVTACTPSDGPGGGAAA
Sequence of Opioid receptors; mu & delta (Rattus norvegicus) (P33535 whole entry, looked up): as the sequence (P33535 whole entry) above

[8] = target: Delta-type opioid receptor (Rattus norvegicus, UniProt P33533); test: Inhibition of [3H][Ile5,6]deltorphin II binding to opioid receptor delta from rat brain membranes; format: cell membranes, Membrane; procedure, shortened: as §3
Sequence of Delta-type opioid receptor (Rattus norvegicus, UniProt P33533) (P33533 whole entry): as the sequence (P33533 whole entry, looked up) above

[9] = target: Kappa-type opioid receptor (Cavia porcellus, UniProt P41144); test: Inhibition of [3H]U-69593 binding to opioid receptor kappa from guinea pig brain membranes
Sequence of Kappa-type opioid receptor (P41144 whole entry): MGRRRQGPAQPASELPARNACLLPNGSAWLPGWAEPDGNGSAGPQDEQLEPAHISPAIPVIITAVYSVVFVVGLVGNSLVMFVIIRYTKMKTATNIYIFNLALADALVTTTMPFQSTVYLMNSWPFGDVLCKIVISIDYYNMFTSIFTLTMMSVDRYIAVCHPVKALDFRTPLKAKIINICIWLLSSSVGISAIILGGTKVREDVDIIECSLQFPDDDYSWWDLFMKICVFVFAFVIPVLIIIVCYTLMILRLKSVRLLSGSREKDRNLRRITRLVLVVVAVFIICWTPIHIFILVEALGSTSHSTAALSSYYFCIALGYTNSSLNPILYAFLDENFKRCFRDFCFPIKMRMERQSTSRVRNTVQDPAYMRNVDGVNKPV

[10] = tested on: Mus musculus; test: Gastrointestinal (GI) motility was assessed by colonic bead expulsion after subcutaneous administration in mice; format: functional; settings: sc
[11] = organism: Mus musculus; test: Ratios of colonic bead expulsion to that of antinociceptive potencie by hotplate test in mice; format: functional

Sequence of Delta-type opioid receptor (Mus musculus, UniProt P32300) (P32300 whole entry): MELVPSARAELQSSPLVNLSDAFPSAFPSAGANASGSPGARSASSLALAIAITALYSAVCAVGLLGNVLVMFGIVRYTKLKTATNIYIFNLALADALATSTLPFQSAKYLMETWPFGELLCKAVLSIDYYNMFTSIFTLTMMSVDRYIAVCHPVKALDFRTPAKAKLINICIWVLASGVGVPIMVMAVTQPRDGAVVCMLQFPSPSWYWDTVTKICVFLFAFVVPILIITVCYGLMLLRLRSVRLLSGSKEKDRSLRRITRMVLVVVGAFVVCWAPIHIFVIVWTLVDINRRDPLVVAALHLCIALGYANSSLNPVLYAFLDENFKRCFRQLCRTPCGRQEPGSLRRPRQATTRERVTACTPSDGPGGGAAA

Structure (SMILES)	IC50 [1] [nM]	Selectivity [2]	Ratio [3]	AD50 [4] [nmol/kg]	IC50 [5] [nM]	Ki [6] [nM]	Selectivity [7]	Ki [8] [nM]	Ki [9] [nM]	ED50 [10] [µmol/kg]	Ratio [11]
CO[C@@]12CCC(=O)[C@]3(C)Oc4c(O)ccc5c4[C@@]31CCN(C)[C@@H]2C5	24.4	168	4	280	6.1	0.15	89	13.3	25.2	–	–
CN1CC[C@]23c4c5ccc(O)c4O[C@H]2C(=O)CC[C@@]3(OCc2c(Cl)cccc2Cl)[C@H]1C5	209	3.2	0.2	1640	1000	10.3	15	152	33.2	2.49	1.5
C=CCO[C@@]12CCC(=O)[C@@H]3Oc4c(O)ccc5c4[C@@]31CCN(C)[C@@H]2C5	63	55	3.6	35	17.6	0.61	59	36	33.8	0.037	1.1
CN1CC[C@]23c4c5ccc(O)c4O[C@H]2C(=O)CC[C@@]3(OCc2cccc3ccccc23)[C@H]1C5	0.8	5.1	0.9	14.4	0.9	0.18	16	2.92	0.92	0.0118	0.8
CN1CC[C@]23c4c5ccc(O)c4O[C@H]2C(=O)CC[C@@]3(OCc2ccccc2)[C@H]1C5	1.5	10	1.7	9.6	0.9	0.12	18	2.14	1.18	0.027	2.8
CO[C@@]12CCC(=O)[C@@H]3Oc4c(O)ccc5c4[C@@]31CCN(C)[C@@H]2C5	30.5	–	–	53	2	–	–	4.8	–	0.022	–
CN1CC[C@]23c4c5ccc(O)c4O[C@H]2[C@@H](O)C=C[C@H]3[C@H]1C5 [MORPHINE]	–	–	–	6690	–	–	–	–	–	7.62	–
CN1CC[C@]23c4c5ccc(O)c4O[C@@]2(C)C(=O)CC[C@@]3(OCc2ccccc2)[C@H]1C5	2.3	14	4.6	65	0.5	0.18	20	3.67	2.46	0.074	1.1
CCO[C@@]12CCC(=O)[C@]3(C)Oc4c(O)ccc5c4[C@@]31CCN(CCc1ccccc1)[C@@H]2C5	9.7	520	5.1	109	1.9	0.16	20	3.14	83.2	0.121	1.1
